Measured values: ChEMBL document CHEMBL4699408, “Synthesis and evaluation of anticancer activity of new 9-acridinyl amino acid derivatives” (RSC Med Chem, 2020)
pIC50: −log10 of the molar value. Activity calls are given as the source filed them. The calls are words filed in the database; no cut-off is given here.

How the values were obtained:
[1] = tested on: K562; experiment: Cytotoxicity against human K562 cells assessed as reduction in cell viability incubated for 72 hrs by MTT assay; type: functional, cell-based; details: K562, 72 h
[2] = tested on: A549; experiment: Cytotoxicity against human A549 cells assessed as reduction in cell viability incubated for 72 hrs by MTT assay; type: functional, cell-based; details: A549, 72 h
[3] = tested on: MRC5; experiment: Cytotoxicity against human MRC5 cells assessed as reduction in cell viability incubated for 72 hrs by MTT assay; type: cell-based; details: MRC5, 72 h
[4] = tested on: DNA; experiment: Binding affinity to DNA isolated from human A549 cells assessed as intercalating activity at 100 uM after 1 hr by electrophoretic mobility shift assay
In short: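 Genomic DNA isolated from A549 cells (proteinase K/SDS lysis, salt precipitation, ethanol precipitation); 0.5 μg DNA incubated 1 h at room temperature with 100 μM compound in 5 mM Tris-HCl/50 mM NaCl buffer; run on 0.8% agarose gel 4 h at 30 V, GelRed stained; binding read as shift in DNA mobility.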

[5] = tested on: A549; experiment: Induction of cell cycle arrest in human A549 cells assessed as effect on cell cycle distribution at IC50 concentration incubated for 24 to 48 hrs by RNaseA/propidium iodide staining based flow cytometry; type: functional; details: time hrs 24-48
[6] = target: DNA topoisomerase 2-alpha (Homo sapiens, UniProt P11388); experiment: Inhibition of human topoisomerase 2alpha using supercoiled pNO1 plasmid DNA as substrate incubated for 30 mins by fluorescence based microplate reader analysis
DNA topoisomerase 2-alpha, sequence (P11388 whole entry): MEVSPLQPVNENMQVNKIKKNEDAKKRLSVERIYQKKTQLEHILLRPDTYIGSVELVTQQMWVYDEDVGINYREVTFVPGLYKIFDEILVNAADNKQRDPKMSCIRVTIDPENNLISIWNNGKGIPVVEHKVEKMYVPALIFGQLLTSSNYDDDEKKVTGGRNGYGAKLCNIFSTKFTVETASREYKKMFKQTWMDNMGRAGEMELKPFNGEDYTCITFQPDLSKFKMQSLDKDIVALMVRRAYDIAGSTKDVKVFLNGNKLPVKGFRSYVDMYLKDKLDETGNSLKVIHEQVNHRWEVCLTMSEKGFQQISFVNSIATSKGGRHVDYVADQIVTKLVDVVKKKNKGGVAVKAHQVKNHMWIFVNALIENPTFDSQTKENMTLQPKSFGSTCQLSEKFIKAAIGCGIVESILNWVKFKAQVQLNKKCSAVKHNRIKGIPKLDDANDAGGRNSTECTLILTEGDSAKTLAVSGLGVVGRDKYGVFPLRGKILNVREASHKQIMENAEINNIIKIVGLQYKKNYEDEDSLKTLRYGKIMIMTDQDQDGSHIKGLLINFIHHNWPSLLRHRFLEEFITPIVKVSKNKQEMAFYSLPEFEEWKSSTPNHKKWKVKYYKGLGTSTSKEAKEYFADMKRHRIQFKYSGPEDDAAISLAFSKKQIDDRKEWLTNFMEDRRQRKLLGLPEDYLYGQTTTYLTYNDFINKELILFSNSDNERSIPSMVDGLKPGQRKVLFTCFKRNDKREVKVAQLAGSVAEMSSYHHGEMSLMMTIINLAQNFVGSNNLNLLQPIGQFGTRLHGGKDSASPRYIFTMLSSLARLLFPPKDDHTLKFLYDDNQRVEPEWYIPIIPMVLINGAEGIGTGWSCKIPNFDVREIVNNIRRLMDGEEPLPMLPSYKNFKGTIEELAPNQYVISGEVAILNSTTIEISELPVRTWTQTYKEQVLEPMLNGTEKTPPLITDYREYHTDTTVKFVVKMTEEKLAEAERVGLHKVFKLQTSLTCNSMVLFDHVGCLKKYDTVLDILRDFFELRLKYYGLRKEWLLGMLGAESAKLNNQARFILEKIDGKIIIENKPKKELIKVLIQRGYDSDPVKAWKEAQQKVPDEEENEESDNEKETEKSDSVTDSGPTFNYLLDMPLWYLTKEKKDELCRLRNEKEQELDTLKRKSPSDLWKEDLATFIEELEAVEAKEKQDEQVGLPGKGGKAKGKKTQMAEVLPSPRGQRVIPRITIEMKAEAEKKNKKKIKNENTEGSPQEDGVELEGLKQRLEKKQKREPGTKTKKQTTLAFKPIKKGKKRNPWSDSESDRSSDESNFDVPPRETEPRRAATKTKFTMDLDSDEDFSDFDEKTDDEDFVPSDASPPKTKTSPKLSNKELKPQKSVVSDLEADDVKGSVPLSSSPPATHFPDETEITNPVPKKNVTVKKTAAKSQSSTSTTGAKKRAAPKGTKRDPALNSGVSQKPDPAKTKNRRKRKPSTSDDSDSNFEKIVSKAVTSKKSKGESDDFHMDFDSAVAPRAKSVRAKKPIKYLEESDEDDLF

[7] = tested on: A549; experiment: Induction of apoptosis in human A549 cells assessed as late apoptotic cells at IC50 concentration after 48 hrs by annexin V-FITC/propidium iodide staining based flow cytometry (reference value: 0.7 %); type: functional
[8] = Cytotoxicity against unstimulated human blood Leucocytes assessed as cell viability at 6.25 to 100 uM incubated for 24 to 72 hrs by MTT assay; details: leucocyte
[9] = tested on: A549; experiment: Induction of apoptosis in human A549 cells assessed as early apoptotic cells at IC50 concentration after 48 hrs by annexin V-FITC/propidium iodide staining based flow cytometry (reference value: 0.9 %); type: functional
[10] = tested on: A549; experiment: Inhibition of colony formation in human A549 cells at IC50 concentration incubated for 48 hrs followed by cell washing and measured after 10 days by crystal violet staining based assay relative to control; type: functional
[11] = tested on: A549; experiment: Cell cycle arrest in human A549 cells assessed as accumulation in SubG1 phase by measuring late apoptotic cells with fragmented DNA content at IC50 concentration incubated for 48 hrs by RNaseA/propidium iodide staining based flow cytometry; type: functional
[12] = tested on: A549; experiment: Cell cycle arrest in human A549 cells assessed as accumulation in S phase at IC50 concentration incubated for 24 hrs by RNaseA/propidium iodide staining based flow cytometry; type: functional
[13] = tested on: A549; experiment: Cell cycle arrest in human A549 cells assessed as accumulation in G2/M phase at IC50 concentration incubated for 24 hrs by RNaseA/propidium iodide staining based flow cytometry (reference value: 9 %); type: functional
[14] = tested on: A549; experiment: Cell cycle arrest in human A549 cells assessed as accumulation in G2/M phase at IC50 concentration incubated for 48 hrs by RNaseA/propidium iodide staining based flow cytometry (reference value: 11 %); type: functional

| SMILES | pIC50 [1] | pIC50 [2] | pIC50 [3] | Activity [4] | Activity [5] | pIC50 [6] | Activity [7] [%] | Activity [8] | Activity [9] [%] | inhibition (INH) [10] [%] | Activity [11] | Activity [12] | Activity [13] [%] | Activity [14] [%] |
| --- | --- | --- | --- | --- | --- | --- | --- | --- | --- | --- | --- | --- | --- | --- |
| COC(=O)[C@H](Cc1ccccc1)Nc1c2ccccc2nc2ccccc12 | 4.39 | 4.59 | 4.32 |  |  |  |  |  |  |  |  |  |  |  |
| Cn1cc(C[C@H](Nc2c3ccccc3nc3ccccc23)C(=O)O)c2ccccc21 | 4.37 | 4.47 | 4.33 |  |  |  |  |  |  |  |  |  |  |  |
| CCOC(=O)CCNc1c2ccccc2nc2ccccc12 | 4.72 | 5.21 | 4.92 | inactive | inactive | 4.89 | 1.2 | Non-Toxic | 3.7 | >95 |  |  |  |  |
| CCCOC(=O)CCCCCNc1c2ccccc2nc2ccccc12 | 4.12 | 4.14 | 4.23 |  |  |  |  |  |  |  |  |  |  |  |
| COc1cc(NS(C)(=O)=O)ccc1Nc1c2ccccc2nc2ccccc12 [AMSACRINE] | 4.86 | 4.65 | 4.81 | Active |  | 4.80 | 2.8 | Toxic | 16.1 |  | Active | Active |  |  |
| CCCOC(=O)CCCNc1c2ccccc2nc2ccccc12 | 4.66 | 4.71 | 4.77 | Active |  | 4.80 | 3.8 | Non-Toxic | 12.5 | >95 |  |  | 18 | 29 |
| COC(=O)CCCCCCCNc1c2ccccc2nc2ccccc12 | 4.20 | 4.20 | 4.30 |  |  |  |  |  |  |  |  |  |  |  |
| CCOC(=O)CCCCCNc1c2ccccc2nc2ccccc12 | 4.46 | 4.44 | 4.60 |  |  |  |  |  |  |  |  |  |  |  |
| COC(=O)[C@H](Cc1c[nH]cn1)Nc1c2ccccc2nc2ccccc12 | 4.34 | 4.46 | 4.19 |  |  |  |  |  |  |  |  |  |  |  |
| COC(=O)[C@H](Cc1cn(C)c2ccccc12)Nc1c2ccccc2nc2ccccc12 | 4.33 | 4.53 | 4.25 |  |  |  |  |  |  |  |  |  |  |  |
| CCOC(=O)CCCNc1c2ccccc2nc2ccccc12 | 4.95 | 5.02 | 4.80 | inactive | inactive | 4.85 | 5.4 | Non-Toxic | 11.7 | >95 |  |  |  |  |
| CCCOC(=O)CCNc1c2ccccc2nc2ccccc12 | 4.79 | 5.20 | 4.94 | inactive |  | 4.85 | 2.9 | Non-Toxic | 4.6 | >95 |  |  | 12 | 19 |
